≈ marks a conversion by molar mass, not a printed value. Each block holds one molecule with its values, some of them ahead of it.
Experiments:
[1] = Solubility of the compound in alphaMEM containing 5% FCS and 1% DMSO by HPLC analysis; type: physicochemical
Procedure, shortened: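 Saturated drug solutions were incubated at 37 °C in αMEM with 5% FCS and 1% DMSO. Dissolved drug was quantified by HPLC.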

HCT-116 [2] = test: Cytotoxicity against human HCT116 cells incubated for 4 hrs under anaerobic condition measured after 5 days by sulforhodamine B assay; type: functional, cell-based
Procedure, shortened: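 STR-authenticated, mycoplasma-free HCT116 cells in αMEM + 5% FCS were seeded at 700 cells/well and allowed 2 h to attach. Drug was added from DMSO stocks (<1% DMSO) in serial 3-fold dilutions for 4 h, oxic or anoxic (Pd-catalyst anaerobic chamber, medium pre-equilibrated ≥3 days). After washing, cells regrew for 5 days before SRB staining and IC50 determination.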

HCT-116 [3] = test: Hypoxic cytotoxicity ratio of IC50 for human HCT116 cells under oxic condition to IC50 for human HCT116 cells under anoxic condition
Procedure, shortened: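 HCT116 cells, 700 per well and attached 2 h, got a 4 h exposure to 3-fold serial dilutions (<1% DMSO) under air or in a Pd-catalyst anaerobic chamber with pre-equilibrated medium. Cells were washed, regrown 5 days, and stained with sulforhodamine B to give IC50. HCR = oxic IC50 / anoxic IC50.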

HCT-116 [4] = test: (§1) Hypoxia radiosensitization activity in human HCT116 cells assessed as survival ratio by measuring ratio of cell survival with 15 Gy radiation in absence to presence of compound at anoxic IC50 preincubated for 1 hr followed by 15 Gy irradiation measured after 10 days by methylene blue staining-based cell counting method; type: functional
Procedure, shortened: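 Anoxic HCT116 cells were seeded at 10^5/well and treated at the anoxic IC50 concentration for 1 h at room temperature. They were irradiated with 15 Gy (60Co, ~2 Gy/min) in a sealed steel box, then plated clonogenically. Colonies of >50 cells were counted […]. SR15 = survival with radiation / survival with drug + radiation.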

HCT-116 [5] = test: (§2) Hypoxia radiosensitization activity in human HCT116 cells assessed as sensitizer enhancement ratio by measuring ratio of radiation dose for 1% survival in absence to presence of compound at 2.76 mM preincubated for 1 hr followed by irradiation measured after 10 days by methylene blue staining-based cell counting method; type: functional
HCT-116 [6] = test: as §2, with “method relative to misonidazole” for “method”; type: functional
HCT-116 [7] = test: as §1, with “with” for “with 15 Gy”, “2.76 mM” for “anoxic IC50”, “6 to 29” for “15”; type: functional
HCT-116 [8] = test: as §1, with “with” for “with 15 Gy”, “2.76 mM” for “anoxic IC50”, “6 to 29” for “15”, “method relative to misonidazole” for “method”; type: functional
HCT-116 [9] = test: Cytotoxicity against human HCT116 cells at anoxic IC50 incubated for 1 hr at 21 degC by clonogenic survival assay; settings: hct-116, 1 h
HCT-116 [10] = test: as §1, with “with” for “with 15 Gy”, “2.86 mM” for “anoxic IC50”, “6 to 29” for “15”; type: functional
HCT-116 [11] = test: as §1, with “with” for “with 15 Gy”, “2.86 mM” for “anoxic IC50”, “6 to 29” for “15”, “method relative to misonidazole” for “method”; type: functional
HCT-116 [12] = test: as §2, with “4.39” for “2.76”; type: functional
HCT-116 [13] = test: as §2, with “4.39” for “2.76”, “method relative to misonidazole” for “method”; type: functional
HCT-116 [14] = test: as §1, with “with” for “with 15 Gy”, “4.39 mM” for “anoxic IC50”, “6 to 29” for “15”; type: functional
HCT-116 [15] = test: as §1, with “with” for “with 15 Gy”, “4.39 mM” for “anoxic IC50”, “6 to 29” for “15”, “method relative to misonidazole” for “method”; type: functional
[16] = Electrophilicity of the compound in pH 7 phosphate buffer assessed as one-electron reduction potential
Procedure, shortened: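 The one-electron reduction potential was set by pulse radiolysis equilibria at pH 7.0 (2.5 mM phosphate), established within 20 µs against benzylviologen, methylviologen or triquat. ΔE came from equilibrium constants via the Nernst equation, at three concentration ratios and 22 ± 2 °C.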

HCT-116 [17] = test: as §2, with “2.32” for “2.76”; type: functional
HCT-116 [18] = test: as §2, with “2.32” for “2.76”, “method relative to misonidazole” for “method”; type: functional
HCT-116 [19] = test: as §1, with “with” for “with 15 Gy”, “2.32 mM” for “anoxic IC50”, “6 to 29” for “15”; type: functional
HCT-116 [20] = test: as §1, with “with” for “with 15 Gy”, “2.32 mM” for “anoxic IC50”, “6 to 29” for “15”, “method relative to misonidazole” for “method”; type: functional
HCT-116 [21] = test: as §1, with “with” for “with 15 Gy”, “0.7 mM” for “anoxic IC50”, “6 to 29” for “15”; type: functional
HCT-116 [22] = test: as §1, with “with” for “with 15 Gy”, “0.7 mM” for “anoxic IC50”, “6 to 29” for “15”, “method relative to misonidazole” for “method”; type: functional
HCT-116 [23] = test: Hypoxia radiosensitization activity in human HCT116 cells assessed as sensitizer enhancement ratio by measuring ratio of radiation dose for 1% survival in absence to presence of compound at 1 mM […] measured after 10 days by methylene blue staining-based cell counting method; type: functional
HCT-116 [24] = test: as §2, with “1” for “2.76”, “method relative to misonidazole” for “method”; type: functional
HCT-116 [25] = test: as §1, with “with” for “with 15 Gy”, “1 mM” for “anoxic IC50”, “6 to 29” for “15”; type: functional
HCT-116 [26] = test: as §1, with “with” for “with 15 Gy”, “1 mM” for “anoxic IC50”, “6 to 29” for “15”, “method relative to misonidazole” for “method”; type: functional
Mus musculus [27] = test: Drug level in NIH-III mouse assessed as maximum achievable dose at 10 ml/kg, iv; type: ADME; settings: in vivo
Procedure, shortened: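 Non-tumor-bearing female NIH-III mice (~20 g) received freshly prepared solutions i.v. at 10 mL/kg in 0.9% saline with 1% DMSO, or saline with 2 molar equivalents NaHCO3 for phosphate prodrugs. MAD was the maximum dose that dissolved in the injection volume.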

Plasma = test: Cmax in plasma of NIH-III mouse xenografted with human HCT116 cells at 2.20 mmol/kg, iv administered as single dose by HPLC analysis; type: ADME, organism-based; parameters: dose 2.2 mmol/kg, route intravenous; settings: in vivo
Procedure, shortened: (§3)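 Female NIH-III mice bearing subcutaneous HCT116 xenografts (10^6 cells inoculated). At ca. 300 mm3 tumor size, a single i.v. dose was given at the MAD or 75% of the MTD. Vehicle was 0.9% saline with 1% DMSO, or saline with 2 molar equivalents NaHCO3 for phosphate prodrugs. Plasma and tumor were sampled at multiple times by cardiac puncture and excision, assayed by HPLC, and analysed noncompartmentally.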

[28] = Tmax in plasma of NIH-III mouse xenografted with human HCT116 cells at 2.20 mmol/kg, iv administered as single dose by HPLC analysis; type: ADME, organism-based; settings: 2.2 mmol/kg
Procedure, shortened: (§4)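 Female NIH-III mice bearing subcutaneous HCT116 tumors (10^6 cells; ~300 mm3) got a single i.v. dose at the MAD or 75% of the MTD. Vehicle was saline with 1% DMSO, or saline with 2 equivalents of NaHCO3 for the phosphates. Plasma and tumor were sampled at multiple times by cardiac puncture and excision, drug was measured by HPLC, and Tmax came from noncompartmental analysis.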

[29] = Cmax in tumor of NIH-III mouse xenografted with human HCT116 cells at 2.20 mmol/kg, iv administered as single dose by HPLC analysis; type: ADME, organism-based, Neoplasm; parameters: dose 2.2 mmol/kg, route intravenous; settings: in vivo; procedure, shortened: as §3
[30] = Tmax in tumor of NIH-III mouse xenografted with human HCT116 cells at 2.20 mmol/kg, iv administered as single dose by HPLC analysis; type: ADME, organism-based, Neoplasm; settings: 2.2 mmol/kg; procedure, shortened: as §4
HCT-116 [31] = test: In vivo hypoxia radiosensitization activity in human HCT116 cells xenografted in NIH-III mouse assessed as survival ratio by measuring ratio of cell survival with 12.5 Gy radiation in absence to presence of compound at 2.20 mmol/kg, iv pretreated as single dose for 10 mins followed by irradiation measured after 18 hrs by excision assay; type: functional
Mus musculus [32] = test: Toxicity in NIH-III mouse xenografted with human HCT116 cells assessed as change in body weight with 12.5 Gy radiation at 2.20 mmol/kg, iv administered as single dose; settings: in vivo

- solubility [1]: > 55.2 mM
Structure (SMILES): Cc1ncc([N+](=O)[O-])n1CCS(=O)(=O)NCCCN1CCOCC1
- IC50 (HCT-116 [2]): 2800 µM
- Ratio IC50 (HCT-116 [3]): 0.8
- Ratio (HCT-116 [4]): 8
- Ratio (HCT-116 [5]): 1.68
- fold change (FC) (HCT-116 [6]): 1.2
- Ratio (HCT-116 [7]): 28
- fold change (FC) (HCT-116 [8]): 3.96
- Activity (HCT-116 [9]): Non-Toxic

- solubility [1]: 24.4 mM (≈ 6790 µg/mL)
Structure (SMILES): COCCNS(=O)(=O)CCn1cncc1[N+](=O)[O-]
- IC50 (HCT-116 [2]): 4400 µM
- Ratio IC50 (HCT-116 [3]): 2.5
- Ratio (HCT-116 [4]): 122
- Ratio (HCT-116 [12]): 1.56
- fold change (FC) (HCT-116 [13]): 1.08
- Ratio (HCT-116 [14]): 26
- fold change (FC) (HCT-116 [15]): 2.23
- Activity [16]: -450 mV
- Activity (HCT-116 [9]): Non-Toxic

- solubility [1]: 23.7 mM (≈ 5930 µg/mL)
Structure (SMILES): O=[N+]([O-])c1cncn1CS(=O)(=O)NCCO
- IC50 (HCT-116 [2]): 2300 µM
- Ratio IC50 (HCT-116 [3]): 4
- Ratio (HCT-116 [4]): 181
- Ratio (HCT-116 [17]): 1.81
- fold change (FC) (HCT-116 [18]): 1.28
- Ratio (HCT-116 [19]): 114
- fold change (FC) (HCT-116 [20]): 14.8
- Activity (HCT-116 [9]): Non-Toxic

The remaining lines, values behind:

Structure (SMILES): COCCNS(=O)(=O)CCn1c([N+](=O)[O-])cnc1C
- Ratio (HCT-116 [10]): 4.8
- fold change (FC) (HCT-116 [11]): 0.58
- Activity (HCT-116 [9]): Non-Toxic

Structure (SMILES): Cc1ncc([N+](=O)[O-])n1CCS(=O)(=O)NCCN1CCCC1
- Ratio (HCT-116 [21]): 13.6
- fold change (FC) (HCT-116 [22]): 1.51
- Activity (HCT-116 [9]): Non-Toxic

Structure (SMILES): O=C(Cn1ccnc1[N+](=O)[O-])NCCO [ETANIDAZOLE]
- solubility [1]: > 200 mM
- IC50 (HCT-116 [2]): 1000 µM
- Ratio IC50 (HCT-116 [3]): 19
- Ratio (HCT-116 [23]): 1.339
- Ratio (HCT-116 [4]): 7
- fold change (FC) (HCT-116 [24]): 0.95
- Ratio (HCT-116 [25]): 4.6
- fold change (FC) (HCT-116 [26]): 0.75
- Drug uptake (Mus musculus [27]): 2.2 mmol/kg
- Cmax (Plasma): 3640 µM
- Tmax [28]: 5 min
- Cmax [29]: 800 µM
- Tmax [30]: 5 min
- Ratio (HCT-116 [31]): 8
- Activity [16]: -388 mV
- Activity (HCT-116 [9]): Non-Toxic
- Activity (Mus musculus [32]): Non-Toxic
